Data taken from ChEMBL document CHEMBL1153853, “Colon-specific mutual amide prodrugs of 4-aminosalicylic acid for their mitigating effect on experimental colitis in rats” (Eur J Med Chem, 2009).
The source made the active and inactive calls. The calls are words filed in the database; no cut-off is given here.

Legend:
Rattus norvegicus [1] = species: Rattus norvegicus; experiment: Antiinflammatory activity against TNBS-induced Wistar rat colitis model assessed as decrease in severity of inflammation treated rectally 3 days after TNBS induction for 8 days measured after 24 hrs of last treatment; assay type: functional, organism-based
How it was run: (§1)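 TNBS colitis in Wistar rats (100 mg/kg in 50% ethanol, intrarectal, 48 h fast), left untreated 3 days before dosing, vehicle 1% carboxymethylcellulose. Weight loss, stool consistency and rectal bleeding scored daily over 11 days; the daily clinical activity score is the average of the three, 0 (healthy) to 4 (maximal colitis); mean of six rats.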

Rattus norvegicus [2] = experiment: Inhibition of TNBS-induced morphological change in rectaly administered Wistar rat colon; assay type: functional, organism-based
Rattus norvegicus [3] = species: Rattus norvegicus; experiment: Antiinflammatory activity against TNBS-induced Wistar rat colitis model assessed as decrease in ratio of colon to body weight treated rectally 3 days after TNBS induction for 8 days measured after 24 hrs of last treatment; assay type: functional, organism-based; details: in the assay text read “treated orally” for “treated rectally”
How it was run: (§2)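 Wistar rats (200–250 g, 12–15 weeks, n = 6/group), fasted 48 h, given TNBS 100 mg/kg in 50% ethanol (500 µl) intrarectally 8 cm via catheter under light ether; untreated 3 days, then dosed (controls got 1% carboxymethylcellulose); 11-day study. Sacrificed 24 h after last dose under isoflurane; 8 cm colon excised, colon/body weight ratio taken; mean of six.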

Rattus norvegicus [4] = experiment: Antiinflammatory activity against TNBS-induced po dosed Wistar rat colitis model assessed as inhibition of MPO activity in neutrophils per 100 mg of tissue; assay type: functional
How it was run: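 Colonic tissue from TNBS-colitis rats given oral treatment; MPO measured by the Krawisz method, one unit degrading […] hydrogen peroxide at 25 °C; reported as mU per 100 mg wet tissue.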

Rattus norvegicus [5] = species: Rattus norvegicus; experiment: Antiinflammatory activity against TNBS-induced Wistar rat colitis model assessed as decrease in severity of inflammation treated rectally 3 days after TNBS induction measured on day 7; assay type: functional, organism-based; details: in the assay text read “treated orally” for “treated rectally”; how it was run: as §1
Rattus norvegicus [6] = experiment: Antiinflammatory activity against TNBS-induced Wistar rat colitis model assessed as decrease in severity of inflammation treated po 3 days after TNBS induction measured on day 7; assay type: functional, organism-based; how it was run: as §1
Rattus norvegicus [7] = experiment: Ulcerogenic effect in rat colon assessed as ulcer index at 1154.30 mg/kg by Rainsford's cold stress method; assay type: toxicity, organism-based; design: dose 1154.3 mg/kg; details: in vivo, 1154.3 mg/kg
Rattus norvegicus [8] = experiment: Antiinflammatory activity against TNBS-induced Wistar rat colitis model assessed as decrease in ratio of colon to body weight treated po 3 days after TNBS induction for 8 days measured after 24 hrs of last treatment; assay type: functional; how it was run: as §2
Liver = experiment: Toxicity in rat liver; assay type: tissue-based; details: in vivo
[9] = Stability assessed as half life in phosphate buffer at pH 7.4; assay type: physicochemical
How it was run: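 Same set-up in phosphate buffer pH 7.4 (0.05 M, ionic strength 0.5 with KCl), 37 ± 1 °C, 10 h. Remaining prodrug read by UV at 255 and 290 nm; first-order kinetics, triplicate.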

Rattus norvegicus [10] = experiment: Ulcerogenic effect in rat colon assessed as ulcer index at 2263.75 mg/kg by Rainsford's cold stress method; assay type: toxicity, organism-based; design: dose 2263.75 mg/kg; details: in vivo
Pancreas = experiment: Toxicity in rat pancreas; assay type: tissue-based; details: in vivo
[11] = Partition coefficient, log p in n-octanol/phosphate buffer at pH 7.4; assay type: physicochemical
How it was run: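 Partitioning between n-octanol and phosphate buffer pH 7.4 at 25 ± 1 °C.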

[12] = Aqueous solubility of the compound; assay type: physicochemical; details: water (aqueous)
How it was run: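 Solubility in distilled water at room temperature (25 ± 1 °C).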

[13] = Half life in rat fecal matter assessed as release of 4-aminosalicylic acid; assay type: ADME, tissue-based, Feces; details: in vitro
How it was run: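 Prodrug in phosphate buffer pH 7.4 (250 µg/ml, diluted to 50 µg/ml in 5 ml) added to 1 g fresh rat feces; incubated 37 °C anaerobically in a CO2 incubator for up to 20 h. Remaining prodrug read by UV at 255 nm (4AP) or 290 nm (4AT) against calibration curves; first-order fits, triplicate, mean K.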

[14] = Stability assessed as half life in hydrochloric acid buffer at pH 1.2; assay type: physicochemical
How it was run: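 10 mg prodrug in 900 ml HCl buffer pH 1.2 (0.05 M, ionic strength 0.5 set with KCl) at 37 ± 1 °C for 10 h. Remaining prodrug followed by UV at 251 and 285 nm; first-order kinetics, triplicate.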

Rattus norvegicus [15] = experiment: Half life in TNBS-induced po dosed Wistar rat colitis model assessed as assessed as release of 4-aminosalicylic acid; assay type: ADME, organism-based; details: in vivo
Rattus norvegicus [16] = experiment: Ulcerogenic effect in rat colon assessed as ulcer index at 2258.01 mg/kg by Rainsford's cold stress method; assay type: toxicity, organism-based; design: dose 2258.01 mg/kg; details: in vivo
Rattus norvegicus [17] = experiment: Half life in TNBS-induced po dosed Wistar rat colitis model assessed as assessed as release of 5-aminosalicylic acid; assay type: ADME, organism-based; details: in vivo
Rattus norvegicus [18] = experiment: Ulcerogenic effect in rat colon assessed as ulcer index at 3000 mg/kg by Rainsford's cold stress method; assay type: toxicity, organism-based; design: dose 3000 mg/kg; details: in vivo

SMILES | half-life [9] [h] | logD [11] | solubility [12] [mg/mL] | t1/2 [13] [h] | half-life [14] [h] | t1/2 (Rattus norvegicus [15]) [h] | t1/2 (Rattus norvegicus [17]) [h] | Activity (Rattus norvegicus [1]) | Activity (Rattus norvegicus [2]) | Activity (Rattus norvegicus [3]) | Activity (Rattus norvegicus [4]) [mU] | Activity (Rattus norvegicus [5]) | Activity (Rattus norvegicus [6]) | UI (Rattus norvegicus [7]) | Ratio (Rattus norvegicus [8]) | Activity (Liver) | UI (Rattus norvegicus [10]) | Activity (Pancreas) | UI (Rattus norvegicus [16]) | UI (Rattus norvegicus [18])
N[C@H](Cc1ccccc1)C(=O)O [D-PHENYLALANINE] |  |  |  |  |  |  |  | Active | Active | Active | 61.43 | Active | Active |  |  |  |  |  |  | 
Nc1ccc(O)c(C(=O)O)c1 [MESALAMINE] |  |  |  |  |  |  |  |  |  |  | 60.85 | Active | Active | 60.03 |  |  |  |  |  | 
N[C@@H](Cc1c[nH]c2ccccc12)C(=O)O [TRYPTOPHAN] |  |  |  |  |  |  |  | Active | Active | Active | 72.25 | Active | Active |  |  |  |  |  |  | 
O=C(O)c1cc(/N=N/c2ccc(S(=O)(=O)Nc3ccccn3)cc2)ccc1O [SULFASALAZINE] |  |  |  |  |  |  | 2 |  |  |  | 46.63 | Active | Active |  |  |  |  |  |  | 5.83
Nc1ccc(S(=O)(=O)Nc2ccccn2)cc1 [SULFAPYRIDINE] |  |  |  |  |  |  | 2 |  |  |  |  |  |  |  |  |  |  |  |  | 

Continued, in another order:

half-life [9] [h] | logD [11] | solubility [12] [mg/mL] | t1/2 [13] [h] | half-life [14] [h] | t1/2 (Rattus norvegicus [15]) [h] | t1/2 (Rattus norvegicus [17]) [h] | SMILES | Activity (Rattus norvegicus [1]) | Activity (Rattus norvegicus [2]) | Activity (Rattus norvegicus [3]) | Activity (Rattus norvegicus [4]) [mU] | Activity (Rattus norvegicus [5]) | Activity (Rattus norvegicus [6]) | UI (Rattus norvegicus [7]) | Ratio (Rattus norvegicus [8]) | Activity (Liver) | UI (Rattus norvegicus [10]) | Activity (Pancreas) | UI (Rattus norvegicus [16]) | UI (Rattus norvegicus [18])
> 10 | -0.21 | 330 | 6.87 | > 10 | 6 |  | Nc1ccc(C(=O)N[C@H](Cc2ccccc2)C(=O)[O-])c(O)c1.[Na+] |  |  | Active | 46.57 | Active | Active |  | 0.0073 | Non-toxic | 6 | Non-toxic |  | 
 | 1.01 |  |  |  |  |  | Nc1ccc(C(=O)O)c(O)c1 [AMINOSALICYLIC ACID] |  |  | Active | 70.51 | Active | Active | 69.61 |  |  |  |  |  | 
> 10 | -0.19 | 260 | 5.72 | > 10 | 6 |  | Nc1ccc(C(=O)N[C@@H](Cc2c[nH]c3ccccc23)C(=O)[O-])c(O)c1.[Na+] |  |  | Active | 49.24 | Active | Active |  | 0.0071 | Non-toxic |  | Non-toxic | 8.4 | 
